From PubChem
Sampled rows, rich in hits. Any-hit rate of the full collection: about 1.8%.
CHRM4 agonist: agonists of human muscarinic M4 receptor (CHRM4) | P08173 | CHO-K1 hM4/Gqi5, Fluo-8 calcium fluorescence; vehicle 0%, full acetylcholine response 100% | activation, % at 3 µM | 360,000 compounds, 0.14% hits;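 active = activation above the run mean over all test wells plus 3 SD, cut at about 32% in these data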;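 also: peak over basal fluorescence ratio per well then scaled between controls; 0% = DMSO wells and 100% = acetylcholine at EC100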
CHRM4 antagonist: CHRM4 antagonism in calcium assay; 360,000 compounds, 0.73% hits; CHO-hM4 cells, ACh EC80, Fluo-8 calcium fluorescence; P08173; AID 624125; inhibition, % at 3 µM;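 active = inhibition above its plate's cutoff, the mean inhibition of sample wells plus 3 SD, cut at about 27% in these data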;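 also: 0% = acetylcholine EC80 with DMSO and 100% = DMSO without agonist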
M5 antag: CHRM5 antagonism in calcium assay; inhibition, % at 3 µM; CHO-hM5 cells, Fluo-8 calcium fluorescence, ACh EC80; AID 624040; 360,000 compounds, 0.59% hits;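 active = inhibition above a per-plate cutoff, the mean of that plate's test compounds plus 3 SD, cut at about 27% in these data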;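 also: 0% = acetylcholine EC80 with DMSO and 100% = DMSO without agonist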
Target sequence (P08912 whole entry, looked up): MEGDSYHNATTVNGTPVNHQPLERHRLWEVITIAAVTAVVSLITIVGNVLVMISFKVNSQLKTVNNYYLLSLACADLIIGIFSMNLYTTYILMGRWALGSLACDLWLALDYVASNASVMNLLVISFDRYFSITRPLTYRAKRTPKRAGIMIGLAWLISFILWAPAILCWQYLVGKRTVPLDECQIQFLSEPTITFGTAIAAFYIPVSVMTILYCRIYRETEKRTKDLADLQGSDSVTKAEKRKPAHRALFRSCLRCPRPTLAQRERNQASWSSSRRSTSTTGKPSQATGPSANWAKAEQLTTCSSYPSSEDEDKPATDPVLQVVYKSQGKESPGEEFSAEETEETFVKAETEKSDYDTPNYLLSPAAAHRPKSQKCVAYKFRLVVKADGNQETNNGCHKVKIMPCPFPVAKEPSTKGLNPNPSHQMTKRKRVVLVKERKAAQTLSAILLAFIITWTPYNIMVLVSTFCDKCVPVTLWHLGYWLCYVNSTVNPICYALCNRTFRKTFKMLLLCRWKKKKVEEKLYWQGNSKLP
CHRM5 PAM: CHRM5 positive allosteric modulation; 360,000 compounds, 0.3% hits; P08912; AID 624038; CHO-K1 hM5, Fluo-8 calcium, ACh EC20 PAM; 0% = ACh EC20, 100% = ACh EC100; activation, % at 3 µM;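 active = activation above the run cutoff, the mean activation of all test compounds plus 3 SD, cut at about 18% in these data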
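Measured by: Fluo-8 calcium fluorescence; material: human M5 receptor in CHO-K1 cells; schedule: Post-acetylcholine fluorescence recording 140 s; benchmarks: low control EC20 acetylcholine (0%), high control EC100 acetylcholine (100%); read-out: Max/basal fluorescence ratio as % of EC20–EC100 ACh window; compound: single dose, 3 µM nominal final test concentration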
CHRM4 PAM: positive allosteric modulators of human muscarinic M4 receptor; P08173; activation, % at 3 µM; CHO-K1 hM4/Gqi5, Fluo-8 calcium fluorescence, ACh EC20; 0% = ACh EC20, 100% = maximal ACh; 360,000 compounds, 0.4% hits;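 active = activation above its plate's cutoff, the mean activation of sample wells plus 3 SD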
CHRM5 agonist: agonists of human muscarinic M5 receptor (CHRM5); P08912; CHO-K1 hM5 cells, Fluo-8 calcium fluorescence; 0% DMSO wells, 100% maximal acetylcholine response; activation, % at 3 µM; 360,000 compounds, 0.19% hits;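 active = activation above the run's mean over test compounds plus 3 SD, cut at about 23% in these data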;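 also: signal is peak over basal fluorescence ratio across the kinetic read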
An asterisk follows results filed as active.

SMILES	CHRM4 agonist	CHRM4 antagonist	M5 antag	CHRM5 PAM	CHRM4 PAM	CHRM5 agonist
CN(C)c1ccc(/C=C/c2nc3ccccc3c(=O)n2-c2ccc(C(=O)O)cc2)cc1	54.9*	16.1	9.5	-10.4	-18.0	25.5*
CCOC(=O)c1ccc(NC(=O)c2nc[nH]c2C(=O)N(CC)CC)cc1	1.5	-4.6	1.6	4.0	21.7*	3.0
CCN(CC)c1ccc(/C=C2/SC(=O)N(C(C)C)C2=O)o1	3.3	41.0*	10.9	1.9	-4.2	2.2
CCS(=O)(=O)c1ccc(O)c(NC(=O)CCCC(=O)O)c1	0.4	11.7	-1.1	2.1	-2.5	2.1
CC(C)COc1ccc(-c2nnc(-c3ccncc3)o2)cc1	1.7	6.4	4.5	0.8	16.8	1.1
COc1ccc(C(C)NC(=O)Cc2ccc(Br)cc2)cc1 (configuration not stated)	37.3*	-6.9	6.4	-5.9	-4.2	-5.8
CNC(=O)N1CCC(C(=O)c2c(C)c(C)c(C)c(C)c2C)CC1	2.1	-3.5	8.7	1.4	1.8	-2.8
Cc1oc(S(=O)(=O)N2CCCCC2)cc1NC(=O)Nc1ccccc1	14.3	-8.1	12.2	-6.7	-18.7	2.8
COc1ccc(S(=O)(=O)N2CCCCC2)cc1NC(=O)CN(Cc1ccco1)Cc1ccco1	20.1	26.6*	43.5*	-44.1	-15.0	-3.2
CCCc1cc(=O)[nH]c(SCC(=O)Nc2cc(S(=O)(=O)N(CC)c3ccccc3)ccc2Cl)n1	0.5	6.3	9.8	-6.1	0.2	-4.5
Cc1ccc2c(c1)C(=O)C(=O)N2CCOc1ccccc1	1.3	6.0	6.0	2.7	7.6	24.2*
Cc1cccc(C(C)C)c1NC(=O)COC(=O)CNS(=O)(=O)c1ccccc1	1.8	-6.9	8.2	-4.2	2.9	2.0
Cc1cc(C)c2c(N)c(C(=O)c3ccccc3)sc2n1	26.1	32.9*	-10.1	4.9	56.2*	-2.7
CC(=O)c1ccc(NC(=O)Nc2cccc(Cl)c2)cc1	14.8	12.3	27.9*	-20.8	-8.0	8.3
CC1(c2ccccc2)NC(=O)N(CC(=O)Nc2ccc(N3CCOCC3)cc2)C1=O (configuration not stated)	0.1	-5.5	-6.5	7.8	12.0	1.8
CC(C)NC(=O)NC(=O)COC(=O)C1CCCN1C(=O)c1cccs1 (configuration not stated)	0.7	3.8	6.6	-3.1	0.7	0.4
COCCCN1C(=O)C(CC(=O)NCc2cccc3ccccc23)CC(C(=O)N2CCCCCC2)=C1C (configuration not stated)	2.3	-4.4	3.2	-0.3	4.2	1.8
Cc1c(C(=O)Nc2ccc3c(c2)OCCO3)sc2nc(-c3ccccc3)cn12	30.4	33.6*	28.4*	-24.6	-11.2	6.3
COc1ccc(OC)c(-c2cc(C(=O)Nc3ccccc3C(N)=O)c3ccccc3n2)c1	19.3	30.8*	19.9	-25.5	-9.6	4.5
O=S(=O)(Nc1ccc2c(c1)OCO2)c1cccs1	0.4	-10.0	20.7	33.6*	4.5	-2.0
Cc1c(C(=O)OC(C)C(C)C[N+](C)(C)C)oc2ccccc12 (configuration not stated)	0.1	77.2*	12.0	-17.6	-22.2	-7.3
CC(C)C(O)(C#CCN1CCCCC1)c1ccccc1 (configuration not stated)	1.4	97.6*	98.3*	-15.0	-35.5	-5.7
CC1Oc2ccccc2N(CC(=O)N2CCCCC2)C1=O (configuration not stated)	2.3	-24.2	3.9	-2.2	17.2*	-3.0
Cc1cc2n(n1)C(c1ccco1)Nc1ccccc1-2 (configuration not stated)	1.1	-1.7	4.2	-0.2	13.6	-1.5
COc1ccccc1NC(=O)CSCc1nc2ccccc2[nH]1	2.1	-4.1	-1.2	-1.8	20.9*	-1.8
SMILES	CHRM4 agonist	CHRM4 antagonist	M5 antag	CHRM5 PAM	CHRM4 PAM	CHRM5 agonist
COc1ccccc1C(=O)COC(=O)c1cccs1	2.4	-4.2	11.8	1.2	4.5	-0.8
O=C(c1[nH]c(C(F)(F)F)nc1-c1ccccc1)N1CCN(c2ncc(C(F)(F)F)cc2Cl)CC1	37.2*	22.4	13.1	-2.7	-8.1	16.3
O=C(COC(=O)CNC(=O)c1ccc(Cl)cc1Cl)NCc1ccco1	0.1	-6.2	-5.4	4.9	-2.5	0.8
Cc1cc(C)c(OCC(=O)Nc2ccccc2N2CCOCC2)c(C)c1	31.5	34.7*	21.0	4.8	-16.9	27.8*
Cc1cc(N)n(-c2ccc(S(N)(=O)=O)cc2[N+](=O)[O-])n1	0.7	-3.9	8.4	1.6	1.8	-2.9
CCCS(=O)(=O)NC(=O)C1(C)CCN(C(=O)CSc2ccccc2)C1 (configuration not stated)	0.9	-11.2	-6.3	-2.1	-2.8	-0.6
CCOc1ccc(C(C)NC(=O)Cc2ccccc2F)cc1OCC (configuration not stated)	-0.8	-1.7	-0.8	8.7	0.3	3.2
CCCN(C)C1CN(Cc2cn(Cc3ccc(F)cc3)nn2)S(=O)(=O)C1 (configuration not stated)	0.8	0.7	1.6	-1.9	12.0	-0.2
CCCCN(CC)C(=O)c1n[nH]c(=O)c2ccccc12	1.6	-3.2	-15.7	25.3*	24.9	6.8
COc1ccc(N=C2c3ccccc3-c3ccc([N+](=O)[O-])cc32)cc1	1.1	-3.7	7.1	2.7	2.8	-1.7
O=C(Nc1cccc(Cl)c1)Nc1cc(S(=O)(=O)N2CCCCC2)ccc1Cl	9.5	15.7	29.5*	-18.3	-14.9	4.0
Cc1ccc(NC(=O)c2ccc3c(c2)[nH]c(=O)n3C(C)C)cc1	4.6	1.2	27.6*	-16.1	-9.4	-0.6
CCCCC(=O)NC(=S)NNC(=O)c1ccc(Cl)cc1Cl	3.2	7.9	10.6	4.7	-1.6	1.1
CC[N+]1(CC(O)COC2CC(C)CC(C)(C)C2)CCOCC1 (configuration not stated)	-0.4	29.1*	6.5	-6.1	-33.5	-17.8
Cc1ccc(OC(=O)CCS(=O)(=O)c2ccc(C)cc2)cc1	1.2	-0.8	-5.9	16.0	17.5*	-2.7
CCCn1c(NC(=O)CN2C(=O)NC3(CCCC3)C2=O)nc2ccccc21	3.2	-28.3	-3.5	-1.7	23.2*	-1.4
CN(C)CCCN(C(=O)CCc1ccccc1)c1nc2ccc(F)cc2s1	3.0	6.6	7.1	-1.4	-5.9	-3.3
O=C(Nc1c2c(nn1-c1ccccc1)CS(=O)C2)c1ccco1 (configuration not stated)	1.1	1.3	-0.1	1.0	7.0	-3.9
COc1ccc(CNC(=O)C(c2ccccc2F)N(C(=O)c2csnn2)C2CC2)cc1 (configuration not stated)	16.7	2.8	7.8	-8.2	-0.6	4.0
